# The list is not random: actives were taken first. Their share in the collection is about 4.4%.
# HTR2A ag: agonists of mouse serotonin 5-HT2A receptor (HTR2A); actives 0.66% (n = 360,000); CHO-K1 mHTR2A beta-arrestin complementation, luminescence; percent of 30 µM serotonin response; activation, % at 7.6 µM;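 active means activation above a run cutoff, the mean activation of all tested compounds plus 3 SD, cut at about 14% in these data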;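 further: 0% = plate median of compound wells and 100% = 30 µM serotonin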
# Target sequence (P35363 whole entry, looked up): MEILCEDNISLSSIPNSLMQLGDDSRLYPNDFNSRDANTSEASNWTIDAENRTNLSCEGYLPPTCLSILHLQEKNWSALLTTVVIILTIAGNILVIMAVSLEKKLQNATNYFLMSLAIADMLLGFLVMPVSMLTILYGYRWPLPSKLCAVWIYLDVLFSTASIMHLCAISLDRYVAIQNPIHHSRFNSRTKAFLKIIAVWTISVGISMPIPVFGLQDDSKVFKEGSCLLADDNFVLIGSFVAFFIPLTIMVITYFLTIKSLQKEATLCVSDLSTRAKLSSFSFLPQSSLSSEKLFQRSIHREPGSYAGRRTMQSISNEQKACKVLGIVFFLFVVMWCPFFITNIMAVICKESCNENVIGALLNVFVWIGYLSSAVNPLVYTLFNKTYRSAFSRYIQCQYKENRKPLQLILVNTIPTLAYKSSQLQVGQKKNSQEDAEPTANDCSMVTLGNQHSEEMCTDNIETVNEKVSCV
# AHR activator: activates the human aryl hydrocarbon receptor | P35869 | AHR-responsive luciferase reporter cells, luminescence | activation, % at 5 µM | actives 2.5% (n = 320,000); in the data active means activation above about 47%;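 further: 0% = vehicle wells and 100% = reference agonist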
# MsrA inh: bovine MsrA inhibition | purified bovine MsrA, absorbance read-out | inhibition, % at 15.5 µM | actives 0.75% (n = 360,000) | AID 651718; in the data active means inhibition above about 4.5%;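 further: 0% = vehicle wells with enzyme and 100% = reference inhibitor wells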
# TbMetRS inhib: Trypanosoma brucei MetRS inhibition; purified T. brucei MetRS, ATP depletion, Kinase-Glo luminescence; inhibition, % at 11.9 µM; actives 0.4% (n = 360,000);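 active means inhibition above a per-plate cutoff of the control wells' mean inhibition plus 3 SD, cut at about 5.5% in these data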;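 further: 0% = DMSO wells median and 100% = median of wells with control inhibitor compound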
#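 Material: parasite MetRS enzyme / Replication: singlicate, one well per compound / Signal: luminescence of leftover ATP / Schedule: 2 h aminoacylation at 25 °C after 15 min preincubation / Medium: HEPES-MgCl2-KCl buffer plus DTT, spermine, BSA, pyrophosphatase / Doses: 11.9 µM single point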
# bovine MsrA act: activators of bovine methionine sulfoxide reductase A; purified bovine MsrA, absorbance read-out; activation, % at 10.6 µM; actives 0.3% (n = 360,000); in the data active means activation above about 7.5%;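 further: 0% = vehicle and 100% = reference activator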
# AI-2 QS mod: modulates the Vibrio harveyi AI-2 quorum sensing system. activity change, % at 7.5 µM. actives 0.4% (n = 300,000). Vibrio harveyi JMH597 AI-2 luminescence/OD600 ratio, 9 h; hits give low values; strain lacks LuxN and CqsS sensors; 0 = neutral-control median; in the data active means activity change below about -75%, passing the limit was not always enough;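 further: luminescence divided by OD600 gain over 9 h not by final OD600 alone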
# Tb MetRS conf: Trypanosoma brucei MetRS inhibition confirmed; shares compounds with TbMetRS inhib; T. brucei MetRS enzyme, luminescence (ATP depletion); inhibition, % at 11.9 µM; actives 93% (n = 1,400); AID 624412; in the data active means inhibition above about 7%
# Jurkat tox: counter-screen for T. brucei MetRS inhibitors: Jurkat cell cytotoxicity; AID 624413; Jurkat cells viability, ATP luminescence; shares compounds with TbMetRS inhib; actives 12% (n = 1,400); inhibition, % at 8.3 µM; in the data active means inhibition above about 15%;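 further: 0% = vehicle and 100% = reference inhibitor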
# TbMetRS FP orth: T. brucei MetRS inhibition, orthogonal assay | shares compounds with TbMetRS inhib | purified T. brucei MetRS, fluorescence polarization | inhibition, % at 11.9 µM | actives 44% (n = 1,400) | AID 651607; in the data active means inhibition above about 17%;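 further: 0% = vehicle wells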
# Starred values were filed as active, the others as inactive; nt = not tested or not shown.
SMILES,HTR2A ag,AHR activator,MsrA inh,TbMetRS inhib,bovine MsrA act,AI-2 QS mod,Tb MetRS conf,Jurkat tox,TbMetRS FP orth
Clc1ccc(OCCSCc2nc3ccccc3[nH]2)cc1,-10,7,0,58*,1,0,73*,5,48*
S=C(NCc1cccnc1)Nc1cc(Cl)cc(Cl)c1,1,15,1,24*,-4,-48,52*,5,30*
CO/N=C(/C(=O)N[C@@H]1C(=O)N2C(C(=O)O)=CCS[C@H]12)c1cnc(N)s1,3,-3,nt,0,-7,46,nt,nt,nt
COc1cccc(CNc2ccc([N+](=O)[O-])cc2Cl)c1O,-7,0,2,17*,-5,18,18*,7,13
CNC(=O)c1sc(-c2cccnc2)nc1C,2,1,0,-1,-10,3,nt,nt,nt
COc1ccc([C@H]2CN(c3ccc(OC)cc3)C(=O)[C@@H]2CC(=O)Nc2ccc(Br)cc2)cc1,9,nt,1,8.6*,-1,nt,19*,10,8
COc1ccc(C(=O)CCC(=O)Nc2cc(Cl)c(O)c(Cl)c2)cc1,2,4,0,2,-3,11,nt,nt,nt
CCOC(=O)CN(C(=O)CSc1nnc2c(n1)[nH]c1ccc(F)cc12)c1ccccc1,8,4,1,6.3*,-3,13,17*,2,10
Cn1nnc(NCc2cc(Br)ccc2OCc2cccs2)n1,-5,6,0,20*,-3,-1,28*,3,13
Cc1ccc(S(=O)(=O)N2CCCNCC2)cc1,-7,-1,1,-1,0,nt,nt,nt,nt
Nc1c(N2CCCCC2)c(=O)[nH]c(=O)n1-c1ccccc1,1,1,1,0,1,11,nt,nt,nt
O=C(Cn1cnc(S(=O)(=O)N2CCCC2)c1)Nc1cccc(Br)c1,2,2,1,14*,-3,21,36*,1,15
CCCCCCCCN1C(=O)[C@@H](CC(=O)NCc2ccc(C)o2)C[C@@]2(C(=O)OC)C1=C[C@H](C1CCCC1)O[C@@H]2C,nt,nt,0,nt,nt,nt,nt,nt,nt
COc1ccc(NC(=O)C(c2ccc(C#N)cc2)n2c(=O)c(-c3ccco3)nc3ccccc32)cc1 (centres undefined),-1,nt,0,0,nt,nt,nt,nt,nt
C=CCN=C1NC(c2ccc(F)cc2)C(C(=O)OC)=C(C)N1C (centres undefined),nt,nt,1,nt,nt,nt,nt,nt,nt
CSc1cccc(NC(=O)Cn2cnc(S(=O)(=O)N3CCCC3)c2)c1,2,1,-1,8.6*,-3,4,19*,4,4
CCCN(C(=O)C1CCCN(c2ncnc3c2nc2n3CCCCC2)C1)c1ccccc1C (centres undefined),nt,nt,0,nt,nt,nt,nt,nt,nt
CSCCC1NC(=O)N(CC(=O)Nc2c(Cl)cc(Cl)cc2Cl)C1=O (centres undefined),1,1,0,-1,-12,22,nt,nt,nt
CN(C)CC1CCCCC1OC(=O)/C=C/c1ccc(Cl)cc1Cl (centres undefined),-6,6,0,9.0*,4,5,20*,5,12
N#CC1=C(N)Oc2cc(N)ccc2C1c1cc(Br)cs1 (centres undefined),0,nt,1,43*,-1,19,3,56*,11
COc1ccccc1/C=C(/NC(=O)c1ccccc1)C(=O)NCCN1CCOCC1,8,4,1,-1,-5,16,nt,nt,nt
O=C(NCc1cccc(Cl)c1)c1cccc(S(=O)(=O)N2CCCC2)c1,-4,0,-1,13*,-3,nt,43*,2,26*
CCN1CCN(c2ccc(S(=O)(=O)N3CCOCC3)cc2N)CC1,12,-1,-1,0,-14,nt,nt,nt,nt
